For nine molecules, MIC, inhibition and Activity results are on record in ChEMBL document CHEMBL4732114, “Design and structural optimization of novel 2H-benzo[h]chromene derivatives that target AcrB and reverse bacterial multidrug resistance” (Eur J Med Chem, 2021).

Series [1] has as its target T1, Multidrug efflux pump subunit AcrB (Escherichia coli (strain K12)) (UniProt P31224).
T1 sequence (whole entry): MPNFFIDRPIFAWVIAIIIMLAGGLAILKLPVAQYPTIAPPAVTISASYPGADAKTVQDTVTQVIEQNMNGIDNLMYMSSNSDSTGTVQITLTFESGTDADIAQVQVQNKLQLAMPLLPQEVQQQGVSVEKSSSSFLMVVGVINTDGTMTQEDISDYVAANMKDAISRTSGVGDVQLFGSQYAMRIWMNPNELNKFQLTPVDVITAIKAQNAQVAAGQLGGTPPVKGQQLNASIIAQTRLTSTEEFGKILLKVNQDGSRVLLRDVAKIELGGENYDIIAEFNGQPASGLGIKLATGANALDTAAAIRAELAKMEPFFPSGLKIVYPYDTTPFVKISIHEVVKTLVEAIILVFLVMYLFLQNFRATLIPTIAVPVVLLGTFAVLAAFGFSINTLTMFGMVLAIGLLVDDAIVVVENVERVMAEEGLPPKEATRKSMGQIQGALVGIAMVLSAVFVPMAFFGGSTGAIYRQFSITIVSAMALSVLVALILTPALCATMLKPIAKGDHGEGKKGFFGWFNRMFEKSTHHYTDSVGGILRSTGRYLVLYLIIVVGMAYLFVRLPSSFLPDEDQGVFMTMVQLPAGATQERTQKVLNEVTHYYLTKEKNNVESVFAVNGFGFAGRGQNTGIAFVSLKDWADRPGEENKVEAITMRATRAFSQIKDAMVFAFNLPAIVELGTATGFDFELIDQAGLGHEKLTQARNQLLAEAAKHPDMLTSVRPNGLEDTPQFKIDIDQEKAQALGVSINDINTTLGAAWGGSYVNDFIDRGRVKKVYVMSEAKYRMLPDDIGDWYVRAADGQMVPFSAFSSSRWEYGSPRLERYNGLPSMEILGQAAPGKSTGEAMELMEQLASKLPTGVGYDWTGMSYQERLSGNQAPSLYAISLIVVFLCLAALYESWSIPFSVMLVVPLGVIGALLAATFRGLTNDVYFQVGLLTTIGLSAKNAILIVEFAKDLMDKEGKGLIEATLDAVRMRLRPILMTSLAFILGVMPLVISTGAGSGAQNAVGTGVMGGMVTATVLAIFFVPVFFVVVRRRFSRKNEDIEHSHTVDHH
Briefly: Inhibition of AcrB in multidrug-resistant Escherichia coli BW25113 assessed as potentiation of erythromycin-induced antibacterial activity by measuring erythromycin MIC at 64 ug/ml by checkerboard titration method (reference value: 64 ug/ml). The note with it: dose 64.0 µg/ml.

The target of series [2] is T1, Multidrug efflux pump subunit AcrB (Escherichia coli (strain K12)). The note with it: Escherichia coli BW25113; dose 64.0 µg/ml.
Series [3] has the same target. The experiment in a line: Inhibition of AcrB in multidrug-resistant Escherichia coli BW25113 assessed as potentiation of chloramphenicol-induced antibacterial activity by measuring chloramphenicol MIC at 64 ug/ml by checkerboard titration method (reference value: 8 ug/ml). The note with it: dose 64.0 µg/ml.
A short description of series [4]: Toxicity in multidrug-resistant Escherichia coli BW25113 assessed as growth inhibition by two-fold broth dilution method.
The target of series [5] is T1, Multidrug efflux pump subunit AcrB (Escherichia coli (strain K12)). The settings on record: Escherichia coli BW25113; dose 8.0 µg/ml.
Series [6] shares this target. Briefly: Inhibition of AcrB in multidrug-resistant Escherichia coli BW25113 assessed as potentiation of levofloxacin-induced antibacterial activity by measuring levofloxacin MIC at 64 ug/ml by checkerboard titration method (reference value: 0.06 ug/ml). The settings on record: dose 64.0 µg/ml.
For series [7] the target is unchanged. The experiment in a line: Inhibition of AcrB in multidrug-resistant Escherichia coli BW25113 assessed as potentiation of chloramphenicol-induced antibacterial activity by measuring chloramphenicol MIC at 16 ug/ml by checkerboard titration method (reference value: 8 ug/ml). The note with it: dose 16.0 µg/ml.
Series [8] shares this target. The experiment in a line: Inhibition of AcrB in multidrug-resistant Escherichia coli BW25113 assessed as potentiation of tetraphenylphosphonium-induced antibacterial activity by measuring tetraphenylphosphonium MIC at 16 ug/ml by checkerboard titration method (reference value: 1024 ug/ml). The note with it: dose 16.0 µg/ml.
Series [9] has the same target. Briefly: Inhibition of AcrB in multidrug-resistant Escherichia coli BW25113 assessed as potentiation of erythromycin-induced antibacterial activity by measuring erythromycin MIC at 128 ug/ml by checkerboard titration method (reference value: 64 ug/ml). The note with it: dose 128.0 µg/ml.
For series [10] the target is unchanged. The experiment in a line: Inhibition of AcrB in multidrug-resistant Escherichia coli BW25113 assessed as potentiation of erythromycin-induced antibacterial activity by measuring erythromycin MIC at 16 ug/ml by checkerboard titration method (reference value: 64 ug/ml). The note with it: dose 16.0 µg/ml.
Series [11] shares this target. Briefly: Inhibition of AcrB in Escherichia coli BW25113 assessed as reduction in glucose-induced nile red efflux at 100 uM preincubated for 15 mins followed by nile red addition and incubated for 3 hrs in shaker in presence of CCCP by fluorimetric analysis. The note with it: time 3.25 hrs. In short, it runs like this: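 Wild-type and AcrB-deleted cells were preloaded with Nile Red, with or without compound. Fluorescence was recorded, and efflux was triggered at 100 s with 0.2% glucose. Traces were compared with the deletion-strain level. Triplicate experiments used different cell batches.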

The target is the same in series [12]. The experiment in a line: Inhibition of AcrB in multidrug-resistant Escherichia coli BW25113 assessed as potentiation of levofloxacin-induced antibacterial activity by measuring levofloxacin MIC at 16 ug/ml by checkerboard titration method (reference value: 0.06 ug/ml). The settings on record: dose 16.0 µg/ml.
Series [13] is described as follows: Toxicity in multidrug-resistant Escherichia coli BW25113 harboring AcrB deletion mutant assessed as growth inhibition by two-fold broth dilution method. (In broth dilution the organism is exposed to a series of concentrations in liquid medium.)
The target of series [14] is T1, Multidrug efflux pump subunit AcrB (Escherichia coli (strain K12)). The settings on record: Escherichia coli BW25113; dose 128.0 µg/ml.
Another series has as its system Cell membrane. Briefly: Induction of inner membrane permeabilization in wild type Escherichia coli BW25113 assessed as perturbation of proton motive force at 32 ug/ml measured after 10 mins in presence of CCCP and glucose by Di0C2(3) probe based fluorescence assay. The note with it: escherichia coli bw25113, 10 min, dose 32 µg/ml. In short, it runs like this:
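Cell suspensions were left untreated or exposed to 8-128 µg/mL compound for 10 min. DiOC₂(3) was then added and fluorescence followed to a plateau. Cells were re-energized with 0.5% glucose, and the rise in fluorescence was read as membrane-potential build-up. CCCP was added last to dissipate the potential.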

Each structure is given as a SMILES string. Converted amounts (≈) assume the structure as drawn. The source made the active and inactive calls. The calls are words filed in the database; no cut-off is given here.

As for `CC1CN(C(=O)c2cc3c(OCc4ccc(Br)cc4)cccc3c3c2CCC(C)(C)O3)CC(C)O1` (stereo not given), the MIC is 64 µg/mL in series [1]; 16 µg/mL (≈ 29.7 µM) in [2]; 8 µg/mL in series [3]; more than 512 µg/mL in series [4]; 16 µg/mL (≈ 29.7 µM) in series [5]; 0.06 µg/mL in series [6]. Also, the MIC in series [7] is 8 µg/mL; in [8], 1020 µg/mL; in [9], 32 µg/mL; in series [10], 64 µg/mL; in [12], 0.06 µg/mL; in series [13], more than 128 µg/mL. Further, the MIC in [14] stood at 16 µg/mL (≈ 29.7 µM). Further, the inhibition result in [11] was “Active”.
In the case of `CC1(C)CCc2c(Cn3cnnn3)cc3c(OCc4ccc(OC(F)(F)F)cc4)cccc3c2O1`, the MIC was 64 µg/mL in [1]; 16 µg/mL (≈ 33 µM) in series [2]; 8 µg/mL in [3]; more than 512 µg/mL in [4]; 16 µg/mL (≈ 33 µM) in series [5]; 0.06 µg/mL in series [6]. Moreover, the MIC in [7] is 8 µg/mL; in series [8] it was 1020 µg/mL; in series [9] it was 32 µg/mL; in series [10], 64 µg/mL; in series [12] it was 0.06 µg/mL; in series [13], more than 128 µg/mL. This molecule displayed an MIC in series [14] of 16 µg/mL (≈ 33 µM). In addition, the inhibition entry in series [11] is “Active”.
With `CC1(C)CCc2c(-c3nnco3)cc3c(OCc4ccc([N+](=O)[O-])cc4)cccc3c2O1`, the MIC is 32 µg/mL in series [1]; 16 µg/mL (≈ 37.1 µM) in [2]; 8 µg/mL in [3]; more than 512 µg/mL in series [4]; 16 µg/mL (≈ 37.1 µM) in series [5]; 0.06 µg/mL in series [6]. Also, the MIC is 8 µg/mL in series [7]; 1020 µg/mL in series [8]; 32 µg/mL in series [9]; 64 µg/mL in [10]; 0.06 µg/mL in series [12]; more than 128 µg/mL in series [13]. In addition, in series [14], the MIC amounted to 16 µg/mL (≈ 37.1 µM). Also, the inhibition entry in series [11] was “Active”.
In the case of `COc1cccc(COc2cccc3c4c(c(C(=O)O)cc23)CCC(C)(C)O4)c1`, the MIC in [1] is 32 µg/mL; in series [2], 16 µg/mL (≈ 40.8 µM); in [3] it was 4 µg/mL; in [4] it was more than 512 µg/mL; in series [5], 16 µg/mL (≈ 40.8 µM); in series [6], 0.06 µg/mL. Besides, the MIC in [7] is 8 µg/mL; in series [8] it was 1020 µg/mL; in series [9], 16 µg/mL; in series [10] it was 64 µg/mL; in series [12], 0.06 µg/mL; in series [13], more than 128 µg/mL. This molecule also returned an MIC in series [14] of 16 µg/mL (≈ 40.8 µM). The Activity result in the series on Cell membrane is given as “Not Active”. The inhibition result in series [11] is “Active”.
Regarding `COc1cccc(COc2cccc3c4c(c(C(=O)N5CCOCC5)cc23)CCC(C)(C)O4)c1`, the MIC is 32 µg/mL in series [1]; 16 µg/mL (≈ 34.7 µM) in series [2]; 4 µg/mL in [3]; more than 512 µg/mL in [4]; 16 µg/mL (≈ 34.7 µM) in [5]; 0.06 µg/mL in series [6]. The MIC is 4 µg/mL in [7]; 512 µg/mL in [8]; 16 µg/mL in series [9]; 64 µg/mL in series [10]; 0.06 µg/mL in series [12]; more than 128 µg/mL in series [13]. For the same molecule, the MIC in series [14] worked out at 16 µg/mL (≈ 34.7 µM). The Activity result with Cell membrane is recorded as “Not Active”.
Take `CC1(C)CCc2c(Cn3cnnn3)cc3c(OCc4ccccc4)cccc3c2O1`: the MIC in [1] was 64 µg/mL; in [2], 16 µg/mL (≈ 40 µM); in [3], 4 µg/mL; in series [4], more than 512 µg/mL; in series [5], 16 µg/mL (≈ 40 µM); in [6], 0.06 µg/mL. In addition, the MIC in series [7] was 8 µg/mL; in series [8], 1020 µg/mL; in series [9] it was 64 µg/mL; in series [10], 64 µg/mL; in series [12], 0.06 µg/mL; in series [13], more than 128 µg/mL. Moreover, in [14], the MIC came out at 16 µg/mL (≈ 40 µM). The inhibition entry in [11] was “Active”.
As to `CC1(C)CCc2c(Cn3cnnn3)cc3c(OCc4ccc([N+](=O)[O-])cc4)cccc3c2O1`, the MIC was 64 µg/mL in [1]; 16 µg/mL (≈ 35.9 µM) in series [2]; 8 µg/mL in [3]; more than 512 µg/mL in [4]; 16 µg/mL (≈ 35.9 µM) in series [5]; 0.06 µg/mL in [6]. Further, the MIC was 8 µg/mL in [7]; 1020 µg/mL in [8]; 64 µg/mL in series [9]; 64 µg/mL in series [10]; 0.06 µg/mL in series [12]; more than 128 µg/mL in series [13]. Moreover, the MIC in [14] turned out to be 16 µg/mL (≈ 35.9 µM). In series [11], the inhibition entry was “Active”.
For `CC1(C)CCc2c(-c3nnco3)cc3c(OCc4ccc(C#N)cc4)cccc3c2O1`, the MIC in series [1] was 64 µg/mL; in series [2] it was 16 µg/mL (≈ 38.9 µM); in series [3], 4 µg/mL; in series [4], more than 512 µg/mL; in series [5] it was 16 µg/mL (≈ 38.9 µM); in series [6], 0.06 µg/mL. Moreover, the MIC was 4 µg/mL in series [7]; 1020 µg/mL in [8]; 32 µg/mL in series [9]; 64 µg/mL in series [10]; 0.06 µg/mL in [12]; more than 128 µg/mL in series [13]. This molecule also showed an MIC in series [14] of 16 µg/mL (≈ 38.9 µM).
For `C=CC(=O)Nc1ccc(COc2cccc3c4c(c(Cn5cnnn5)cc23)CCC(C)(C)O4)cc1`, the MIC in series [1] is 32 µg/mL; in series [2], 16 µg/mL (≈ 34.1 µM); in [3], 4 µg/mL; in [4] it was more than 512 µg/mL; in series [5] it was 16 µg/mL (≈ 34.1 µM); in [6] it was 0.06 µg/mL. Also, the MIC in series [7] is 8 µg/mL; in [8], 1020 µg/mL; in [9], 32 µg/mL; in series [10], 64 µg/mL; in series [12] it was 0.06 µg/mL; in [13], more than 128 µg/mL. In [14], this molecule returned an MIC of 16 µg/mL (≈ 34.1 µM).
